Assay results: ChEMBL document CHEMBL5096186, “Design, Synthesis, and Biological Evaluation of Novel Pyrimido[4,5-b]indole Derivatives Against Gram-Negative Multidrug-Resistant Pathogens” (J Med Chem, 2021)
Converted amounts (≈) assume the structure as drawn.

Columns and labels:
[1] = tested on: Staphylococcus aureus; experiment: Antibacterial activity against methicillin-sensitive Staphylococcus aureus strains 15 1 to 4 assessed as reduction in bacterial growth incubated for 18 to 20 hrs by CLSI based microdilution method; assay type: functional; conditions: time 18-20 hrs
Procedure, shortened: (§1)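 Broth microdilution per CLSI. Compounds dissolved in DMSO (levofloxacin and meropenem in water) as 64 μg/mL stock, then serial twofold dilutions in broth giving 64 to 0.008 μg/mL. […] Clinical isolates tested as several strains per group; racemic GP-1 served as positive control; values given as MIC ranges.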

[2] = tested on: Staphylococcus epidermidis; experiment: Antibacterial activity against methicillin-sensitive Staphylococcus epidermidis strains 15 1 to 4 assessed as reduction in bacterial growth incubated for 18 to 20 hrs by CLSI based microdilution method; assay type: functional; conditions: time 18-20 hrs; procedure, shortened: as §1
[3] = tested on: Escherichia coli; experiment: Antibacterial activity against ESBL-producing Escherichia coli ATCC 35218 strains 15 1 to 3 assessed as reduction in bacterial growth incubated for 18 to 20 hrs by CLSI based microdilution method; assay type: functional; conditions: time 18-20 hrs
Procedure, shortened: (§2)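 CLSI broth microdilution. Compounds in DMSO (levofloxacin and meropenem in water), serial twofold dilutions in broth, 64 to 0.008 μg/mL. […] Results reported as MIC ranges across strains.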

[4] = tested on: Escherichia coli; experiment: Antibacterial activity against Escherichia coli ATCC 35218 strains 15 1 to 3 assessed as reduction in bacterial growth incubated for 18 to 20 hrs by CLSI based microdilution method; assay type: functional; conditions: time 18-20 hrs; procedure, shortened: as §2
[5] = tested on: Pseudomonas aeruginosa; experiment: Antibacterial activity against multidrug resistant Pseudomonas aeruginosa strains 15 1 to 3 assessed as reduction in bacterial growth incubated for 18 to 20 hrs by CLSI based microdilution method; assay type: functional; conditions: time 18-20 hrs; procedure, shortened: as §1
[6] = target: hERG (KCNH2) potassium channel (Homo sapiens, UniProt Q12809); experiment: Inhibition of hERG potassium channel assessed as maximum inhibition rate at 40 uM at -80 mV holding potential incubated for 120 seconds by whole cell-automated voltage clamp analysis assay relative to control; assay type: toxicity; conditions: time 120 sec
hERG (KCNH2) potassium channel, sequence (Q12809 whole entry): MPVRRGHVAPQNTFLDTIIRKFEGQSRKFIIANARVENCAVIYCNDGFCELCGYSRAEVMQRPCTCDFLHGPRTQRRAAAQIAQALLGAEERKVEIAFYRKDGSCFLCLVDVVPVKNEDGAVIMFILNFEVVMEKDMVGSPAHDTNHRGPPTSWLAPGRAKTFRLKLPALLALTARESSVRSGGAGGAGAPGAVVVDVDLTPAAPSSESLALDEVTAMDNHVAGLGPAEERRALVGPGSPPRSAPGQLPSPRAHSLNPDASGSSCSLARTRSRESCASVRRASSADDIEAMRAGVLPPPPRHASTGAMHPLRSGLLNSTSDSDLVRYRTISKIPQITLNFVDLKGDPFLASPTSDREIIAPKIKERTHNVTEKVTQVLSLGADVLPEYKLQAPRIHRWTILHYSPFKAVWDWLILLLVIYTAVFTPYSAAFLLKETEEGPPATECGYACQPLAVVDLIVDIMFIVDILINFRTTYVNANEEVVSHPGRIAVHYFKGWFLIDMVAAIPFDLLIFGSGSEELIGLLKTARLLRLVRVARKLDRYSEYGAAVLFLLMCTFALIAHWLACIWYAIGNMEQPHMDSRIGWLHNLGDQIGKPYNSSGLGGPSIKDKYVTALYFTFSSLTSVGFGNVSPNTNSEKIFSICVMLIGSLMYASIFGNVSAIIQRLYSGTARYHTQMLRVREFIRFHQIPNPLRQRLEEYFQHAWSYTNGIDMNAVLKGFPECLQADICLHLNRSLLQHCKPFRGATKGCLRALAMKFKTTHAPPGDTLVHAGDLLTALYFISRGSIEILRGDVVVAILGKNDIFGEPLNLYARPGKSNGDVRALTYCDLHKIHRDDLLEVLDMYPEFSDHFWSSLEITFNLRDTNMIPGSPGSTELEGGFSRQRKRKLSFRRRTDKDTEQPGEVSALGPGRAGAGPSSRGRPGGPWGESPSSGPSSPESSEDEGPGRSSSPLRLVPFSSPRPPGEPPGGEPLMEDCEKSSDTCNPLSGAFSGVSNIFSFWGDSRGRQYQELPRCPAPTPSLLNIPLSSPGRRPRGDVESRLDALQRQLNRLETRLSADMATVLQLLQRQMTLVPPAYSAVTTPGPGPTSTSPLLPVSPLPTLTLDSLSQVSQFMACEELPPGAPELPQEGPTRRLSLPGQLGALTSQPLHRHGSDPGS
Procedure, shortened: (§3)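 Automated whole-cell patch clamp, holding potential −80 mV. Voltage protocol applied every 20 s. Baseline set with external solution containing 0.1% DMSO and stabilised 3 min. Compound applied until steady state, at least 3 min, then washout. Maximum tested concentration 40 μM, or 3 μM for cisapride as positive control.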

[7] = target: Voltage-gated inwardly rectifying potassium channel KCNH2 (Homo sapiens, UniProt Q12809); experiment: Inhibition of hERG potassium channel assessed as […] at -80 mV holding potential incubated for 120 seconds by whole cell-automated voltage clamp analysis assay; assay type: toxicity; procedure, shortened: as §3
Voltage-gated inwardly rectifying potassium channel KCNH2, sequence (Q12809 whole entry): as above

[8] = tested on: Escherichia coli; experiment: Antibacterial activity against ESBL-producing multidrug resistant Escherichia coli assessed as reduction in bacterial growth incubated for 18 to 20 hrs by CLSI based microdilution method; assay type: functional; conditions: time 18-20 hrs; procedure, shortened: as §1
[9] = tested on: Escherichia coli; experiment: Antibacterial activity against multidrug resistant wild type Escherichia coli ATCC BAA-2340 assessed as reduction in bacterial growth incubated for 18 to 20 hrs by CLSI based microdilution method; assay type: functional; conditions: time 18-20 hrs; procedure, shortened: as §1
[10] = tested on: Escherichia coli; experiment: Antibacterial activity against multidrug resistant wild type Escherichia coli NCTC 13353 assessed as reduction in bacterial growth incubated for 18 to 20 hrs by CLSI based microdilution method; assay type: functional; conditions: time 18-20 hrs; procedure, shortened: as §1
[11] = tested on: Klebsiella pneumoniae; experiment: Antibacterial activity against KPC2-producing multidrug resistant Klebsiella pneumoniae assessed as reduction in bacterial growth incubated for 18 to 20 hrs by CLSI based microdilution method; assay type: functional; conditions: time 18-20 hrs; procedure, shortened: as §1
[12] = tested on: Klebsiella pneumoniae; experiment: Antibacterial activity agains wild type Klebsiella pneumoniae ATCC BAA-1705 assessed as reduction in bacterial growth incubated for 18 to 20 hrs by CLSI based microdilution method; assay type: functional; conditions: time 18-20 hrs; procedure, shortened: as §2
[13] = tested on: Klebsiella pneumoniae; experiment: Antibacterial activity agains wild type Klebsiella pneumoniae ATCC BAA-2470 assessed as reduction in bacterial growth incubated for 18 to 20 hrs by CLSI based microdilution method; assay type: functional; conditions: time 18-20 hrs; procedure, shortened: as §1
[14] = tested on: Acinetobacter baumannii; experiment: Antibacterial activity agains OXA23-producing multidrug resistant Acinetobacter baumannii assessed as reduction in bacterial growth incubated for 18 to 20 hrs by CLSI based microdilution method; assay type: functional; conditions: time 18-20 hrs; procedure, shortened: as §1
[15] = tested on: Acinetobacter baumannii; experiment: Antibacterial activity against wild type Acinetobacter baumannii NCTC 13304 assessed as reduction in bacterial growth incubated for 18 to 20 hrs by CLSI based microdilution method; assay type: functional; conditions: time 18-20 hrs; procedure, shortened: as §1
[16] = tested on: Pseudomonas aeruginosa; experiment: Antibacterial activity against IMP4-producing multidrug resistant Pseudomonas aeruginosa assessed as reduction in bacterial growth incubated for 18 to 20 hrs by CLSI based microdilution method; assay type: functional; conditions: time 18-20 hrs; procedure, shortened: as §1
[17] = tested on: Pseudomonas aeruginosa; experiment: Antibacterial activity against wild type Pseudomonas aeruginosa ATCC 27853 assessed as reduction in bacterial growth incubated for 18 to 20 hrs by CLSI based microdilution method; assay type: functional; conditions: time 18-20 hrs; procedure, shortened: as §2
[18] = Metabolic stability in rat liver microsome assessed as elimination half life at 0.1 uM in presence of NADPH incubated upto 60 mins by LC-MS/MS analysis; assay type: ADME; conditions: liver microsomes, read-out: beta t1/2
Procedure, shortened: (§4)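 Compound at 0.1 μM final, in 0.01% DMSO with 0.005% BSA. Incubated with rat or human liver microsomes at 0.33 mg/mL in 0.1 M Tris-HCl, pH 7.4, with 5 mM MgCl₂ and 1 mM NADPH, at 37 °C. Samples at 0, 7, 17, 30 and 60 min quenched with cold methanol and analysed by LC-MS/MS. Half-life, Cl_int and MF% derived as previously described.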

[19] = Metabolic stability in human liver microsome assessed as elimination half life at 0.1 uM in presence of NADPH incubated upto 60 mins by LC-MS/MS analysis; assay type: ADME; conditions: liver microsomes, read-out: beta t1/2; procedure, shortened: as §4
[20] = Metabolic stability in rat liver microsome assessed as intrinsic clearance at 0.1 uM in presence of NADPH incubated upto 60 mins by LC-MS/MS analysis; assay type: ADME; conditions: microsomes, 1 h; procedure, shortened: as §4
[21] = Metabolic stability in human liver microsome assessed as intrinsic clearance at 0.1 uM in presence of NADPH incubated upto 60 mins by LC-MS/MS analysis; assay type: ADME; conditions: microsomes, 1 h; procedure, shortened: as §4
[22] = Metabolic stability in rat liver microsome assessed as metabolic bioavailability at 0.1 uM in presence of NADPH incubated upto 60 mins by LC-MS/MS analysis; assay type: ADME; conditions: liver microsomes; procedure, shortened: as §4
[23] = Metabolic stability in human liver microsome assessed as metabolic bioavailability at 0.1 uM in presence of NADPH incubated upto 60 mins by LC-MS/MS analysis; assay type: ADME; conditions: liver microsomes; procedure, shortened: as §4
[24] = Drug metabolism in Spargue-Dawley rat liver microsomes assessed as formation of M5 metabolite incubated upto 60 mins by UHPLC-MS/MS analysis; assay type: ADME, Microsome; conditions: 1 h
Procedure, shortened: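 Male SD rat liver microsomes at 1 mg protein/mL with 2 mM NADP and 5 mM MgCl₂ in 100 mM potassium phosphate, pH 7.4. Compound preincubated 5 min at 37 °C. Samples at 0, 30 and 60 min quenched with cold acetonitrile containing 0.1% formic acid, then analysed by UHPLC-MS/MS. Relative peak areas from extracted ion chromatograms at 60 min.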

[25] = AUC (0 to infinity) in Sprague-Dawley rat at 4 mg/kg, iv measured upto 24 hrs by LC-MS/MS analysis; assay type: ADME, organism-based; set-up: time < 24 hrs, dose 4 mg/kg, route iv; conditions: in vivo
Procedure, shortened: (§5)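 Male Sprague-Dawley rats, n = 3 per group, single intravenous dose. For 4 mg/kg: 180–280 g rats, vehicle 5% DMSO + 5% EtOH + 40% PEG300 + 50% saline, blood from the retrobulbar vein at 0.05–24 h. For 5 and 20 mg/kg: 180–300 g rats, vehicle 5% DMSO + 5% solutol + 90% saline, sampled at 0.083–24 h. Plasma quantified by LC/MS/MS. Parameters from mean plasma concentration by noncompartmental analysis; values are mean ± standard deviation.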

[26] = Elimination half life in Sprague-Dawley rat at 4 mg/kg, iv measured upto 24 hrs by LC-MS/MS analysis; assay type: ADME, organism-based; conditions: in vivo, read-out: beta t1/2 (converted); procedure, shortened: as §5
[27] = MRT in Sprague-Dawley rat at 4 mg/kg, iv measured upto 24 hrs by LC-MS/MS analysis; assay type: ADME, organism-based; conditions: in vivo; procedure, shortened: as §5
[28] = Clearance in Sprague-Dawley rat at 4 mg/kg, iv measured upto 24 hrs by LC-MS/MS analysis; assay type: ADME, organism-based; conditions: in vivo; procedure, shortened: as §5
[29] = Volume of distribution at the steady state in Sprague-Dawley rat at 4 mg/kg, iv measured upto 24 hrs by LC-MS/MS analysis; assay type: ADME, organism-based; conditions: in vivo, read-out: Vdss; procedure, shortened: as §5
[30] = Cytotoxicity against human L02 cells assessed as cell viability measured for 48 hrs by CCK-8 assay; assay type: toxicity, cell-based
Procedure, shortened: (§6)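 Cells seeded at 1 × 10⁴ per well and grown for 48 h. Then exposed to test articles at 1–200 μM for another 48 h (n = 6). Viability by CCK-8 added for 2 h, absorbance read at 450 nm. CC50 calculated and reported as the mean.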

[31] = Cytotoxicity against human HEK293 cells assessed as cell viability measured for 48 hrs by CCK-8 assay; assay type: toxicity, cell-based; procedure, shortened: as §6
[32] = tested on: Staphylococcus aureus; experiment: Antibacterial activity against methicillin-resistant Staphylococcus aureus strains 15 1 to 4 assessed as reduction in bacterial growth incubated for 18 to 20 hrs by CLSI based microdilution method; assay type: functional; conditions: time 18-20 hrs; procedure, shortened: as §1

Structure (SMILES) | MIC [1] [ng/mL] | MIC [2] [ng/mL] | MIC [3] [µg/mL] | MIC [4] [µg/mL] | MIC [5] [µg/mL] | inhibition at 2 min, 40 µM [6] [%] | IC50 [7] [µM] | MIC [8] [µg/mL] | MIC [9] [µg/mL] | MIC [10] [µg/mL] | MIC [11] [µg/mL] | MIC [12] [µg/mL] | MIC [13] [µg/mL] | MIC [14] [µg/mL] | MIC [15] [µg/mL] | MIC [16] [µg/mL] | MIC [17] [µg/mL] | CC50 at 48 h [30] [µM] | CC50 at 48 h [31] [µM] | other results
CCC(CN)=C1CN(c2nc(Oc3cnc(C)nc3)nc3[nH]c4c(NC)cc(F)cc4c23)C1 | < 8 | < 8 | < 0.008 | < 0.008 | 0.5 (≈ 1.11 µM) | 41.1 | > 40 | 0.25 (≈ 0.557 µM) | 0.25 (≈ 0.557 µM) | 0.125 (≈ 0.279 µM) | 1 (≈ 2.23 µM) | 2 (≈ 4.46 µM) | 1 (≈ 2.23 µM) | 0.125 (≈ 0.279 µM) | 0.125 (≈ 0.279 µM) | 2 (≈ 4.46 µM) | 1 (≈ 2.23 µM) | 9.74 | 17 | half-life at 0.1 µM [18]: 28.3 min; half-life at 0.1 µM [19]: 147 min; CLH [20]: 74.3 mL/min/g; CLH [21]: 14.3 mL/min/g; Fh at 1 h, 0.1 µM [22]: 37.4%; Fh at 1 h, 0.1 µM [23]: 57.8%; Activity [24]: 72.85%; AUC(0-inf) [25]: 776 ng·h/mL; half-life [26]: 222 min; MRT [27]: 2.8 h; clearance [28]: 86.7 mL/min/kg; Vd [29]: 14.7 L/kg
CNc1cc(F)cc2c1[nH]c1nc(Oc3cnc(C)nc3)nc(N3CC4CCNC4C3)c12 (racemic) | < 8 | < 8 | 0.25 (≈ 0.575 µM) | 0.06 (≈ 0.138 µM) | 0.5 (≈ 1.15 µM) | 70.5 | 12.3 | 0.5 (≈ 1.15 µM) | 0.5 (≈ 1.15 µM) | 0.25 (≈ 0.575 µM) | 2 (≈ 4.6 µM) | 4 (≈ 9.21 µM) | 1 (≈ 2.3 µM) | 0.5 (≈ 1.15 µM) | 0.25 (≈ 0.575 µM) | 16 (≈ 36.8 µM) | 4 (≈ 9.21 µM) | 24 | 21.8 | MIC [32]: 0.015 µg/mL (≈ 0.0345 µM)
